Columns and labels:
Type in all cases: functional
Rattus norvegicus [1] = experiment: The compound was evaluated in vivo for their ability to inhibit formalin induced flinching in rats by subcutaneous administration
In short: (§1)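 Rat formalin-induced flinching with subcutaneous dosing, starting at 10 or 30 mg/kg. Read-out is % inhibition of flinching at the dose given, or an A50 in mg/kg from titration.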

Rattus norvegicus [2] = experiment: The compound was evaluated in vivo for sedation in rats by subcutaneous administration using Rotarod assay; details: sc
In short: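 Sedation, taken as a centrally mediated side effect, scored by rotarod performance in rats after subcutaneous dosing. Read-out is the ED50 in mg/kg.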

Rattus norvegicus [3] = experiment: The compound was evaluated in vivo for its ability to inhibit formalin induced flinching in rats by intrapaw administration
In short: (§2)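 Rat formalin-induced flinching with intrapaw dosing. Read-out is % inhibition of flinching at the stated dose. Agents reaching ≥80% antagonism at 300 µg were titrated to an A50 in µg.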

Rattus norvegicus [4] = experiment: The compound was evaluated in vivo for antagonism of formalin induced flinching in rats at 300 (microg) by intrapaw administration; in short: as §2
Rattus norvegicus [5] = experiment: The compound was evaluated in vivo for antagonism of formalin induced financing in rats at 30 […] by subcutaneous administration; in short: as §1
Rattus norvegicus [6] = experiment: The compound was evaluated in vivo for antagonism of formalin induced flinching in rats at 1000 (microg) by intrapaw administration; in short: as §2
Rattus norvegicus [7] = experiment: The compound was evaluated in vivo for antagonism of formalin induced […] in rats at 10 […] by subcutaneous administration; in short: as §1
Rattus norvegicus [8] = experiment: The compound was evaluated in vivo for percent decrease of sedation in rats at 3 mg/kg by subcutaneous administration using Rotarod assay

SMILES | A50 (Rattus norvegicus [1]) [mg/kg] | ED50 (Rattus norvegicus [2]) [mg/kg] | A50 (Rattus norvegicus [3]) [µg] | other results
CN(C(=O)Cc1cccc(C(F)(F)F)c1)[C@H](CN1CCCC1)c1ccccc1 | 0.02 | 0.18 |  | 
CN(C(=O)Cc1ccccc1N)[C@H](CN1CCCC1)c1ccccc1 | 1.5 | 8.9 | 65 | 
CN(C(=O)Cc1ccc(Cl)c(Cl)c1N(S(C)(=O)=O)S(C)(=O)=O)[C@H](CN1CCCC1)c1ccccc1 |  |  | 28 | 
CN(C(=O)Cc1cccc([N+](=O)[O-])c1)[C@H](CN1CCCC1)c1ccccc1 |  |  |  | Antagonism (Rattus norvegicus [4]): 95%
CN(C(=O)Cc1ccc(N(S(C)(=O)=O)S(C)(=O)=O)cc1)[C@H](CN1CCCC1)c1ccccc1 |  |  |  | Antagonism (Rattus norvegicus [5]): 30%; Antagonism (Rattus norvegicus [6]): 95%
CN(C(=O)Cc1ccccc1N(S(C)(=O)=O)S(C)(=O)=O)[C@H](CN1CCCC1)c1ccccc1 |  |  | 17 | Antagonism (Rattus norvegicus [5]): 21%
CN(C(=O)Cc1cccc(N(S(C)(=O)=O)S(C)(=O)=O)c1)[C@H](CN1CCCC1)c1ccccc1 |  |  |  | Antagonism (Rattus norvegicus [7]): 15%; Antagonism (Rattus norvegicus [4]): 91%
CN(C(=O)Cc1ccc(C(F)(F)F)cc1)[C@H](CN1CCCC1)c1ccccc1 | 0.009 | 0.12 | 0.82 | 
CN(C(=O)Cc1ccc(Cl)c(Cl)c1N)[C@H](CN1CCCC1)c1ccccc1 |  |  | 7 | 
CN(C(=O)Cc1ccccc1[N+](=O)[O-])[C@H](CN1CCCC1)c1ccccc1 |  |  | 29 | 
CN(C(=O)Cc1ccccc1C(F)(F)F)[C@H](CN1CCCC1)c1ccccc1 | 0.54 |  |  | Decrease (Rattus norvegicus [8]): 71%
CN(C(=O)Cc1cccc(N)c1)[C@H](CN1CCCC1)c1ccccc1 |  |  |  | Antagonism (Rattus norvegicus [4]): 58%
CN(C(=O)Cc1ccc(N)cc1)[C@H](CN1CCCC1)c1ccccc1 |  |  |  | Antagonism (Rattus norvegicus [4]): 52%
CN(C(=O)Cc1ccc(Cl)c(Cl)c1[N+](=O)[O-])[C@H](CN1CCCC1)c1ccccc1 | 0.24 | 0.97 | 5.3 | 
CN(C(=O)Cc1ccc(Cl)c(Cl)c1)[C@H](CN1CCCC1)c1ccccc1 [ICI-199,441] | 0.05 | 0.14 | 0.74 | 

— ChEMBL document CHEMBL1132816, “Arylacetamides as peripherally restricted kappa opioid receptor agonists” (Bioorg Med Chem Lett, 2000)
